What was measured:
Format in all cases: functional
Parameters in all cases: unit not given here
Candida albicans = test: Antifungal activity against Candida albicans ATCC 10231
Method in brief: (§1)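 Fungal MIC by standard 2-fold serial dilution in Sabouraud dextrose agar, using compounds diluted from 1 mg/mL DMSO stocks. Plates receive about 10⁶ CFU/mL fungal suspension made from broth cultures, in triplicate, and are kept at 37 °C for 48–72 h. Clotrimazole is the reference drug.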

Escherichia coli = test: Antibacterial activity against Escherichia coli ATCC 445
Method in brief: (§2)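 Agar 2-fold serial dilution MIC on nutrient agar. Test compounds come from 1 mg/mL DMSO stocks. Inoculum is about 10⁷ CFU/mL bacterial suspension prepared from broth cultures. Plates are run in triplicate and incubated at 37 °C for 16–47 h. Ampicillin trihydrate is the reference drug, tested under the same conditions.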

Bacillus subtilis = test: Antibacterial activity against Bacillus subtilis ATCC 6633; method in brief: as §2
Aspergillus niger = test: Antifungal activity against Aspergillus niger ATCC 16404; method in brief: as §1

SMILES | -Log MIC (Candida albicans) | -Log MIC (Escherichia coli) | -Log MIC (Bacillus subtilis) | -Log MIC (Aspergillus niger)
CCOC(=O)c1pc(P(Cl)Cl)c2n1[C@@H](N=Nc1ccc(OC)cc1)C(=O)Nc1ccc(C)cc1-2 (stereo partly drawn) | 4.24 | 4.26 | 4.29 | 4.39
CCOC(=O)c1pc(P(Cl)Cl)c2n1[C@@H](N=Nc1cccc(OCC)c1)C(=O)Nc1ccc(C)cc1-2 (stereo partly drawn) | 4.78 | 5.04 | 4.96 | 4.89
CCOC(=O)c1pc(P(Cl)Cl)c2n1[C@@H](N=Nc1ccc([N+](=O)[O-])cc1)C(=O)Nc1ccc(C)cc1-2 (stereo partly drawn) | 4.32 | 4.61 | 4.52 | 4.45
CCOC(=O)c1pc(P(Cl)Cl)c2n1[C@@H](N=Nc1ccc(C)cc1)C(=O)Nc1ccc(C)cc1-2 (stereo partly drawn) | 4.09 | 4.17 | 4.22 | 4.22
CCOC(=O)c1pc(P(Cl)Cl)c2n1[C@@H](N=Nc1cccc(O)c1)C(=O)Nc1ccc(C)cc1-2 (stereo partly drawn) | 4.11 | 4.2 | 4.22 | 4.25
CCOC(=O)c1pc(P(Cl)Cl)c2n1[C@@H](N=Nc1ccc(O)cc1)C(=O)Nc1ccc(C)cc1-2 (stereo partly drawn) | 4.06 | 4.11 | 4.17 | 4.18
CCOC(=O)c1pc(P(Cl)Cl)c2n1[C@@H](N=Nc1cccc([N+](=O)[O-])c1)C(=O)Nc1ccc(C)cc1-2 (stereo partly drawn) | 4.5 |  | 4.55 | 4.56
CCOC(=O)c1pc(P(Cl)Cl)c2n1[C@@H](N=Nc1ccc(OCC)cc1)C(=O)Nc1ccc(C)cc1-2 (stereo partly drawn) | 4.59 | 4.74 | 4.83 | 4.74
CCOC(=O)c1pc(P(Cl)Cl)c2n1[C@@H](N=Nc1ccc(Cl)cc1)C(=O)Nc1ccc(C)cc1-2 (stereo partly drawn) | 4.36 | 4.39 | 4.41 | 4.51
CCOC(=O)c1pc(P(Cl)Cl)c2n1[C@@H](N=Nc1cccc(C(=O)O)c1)C(=O)Nc1ccc(C)cc1-2 (stereo partly drawn) | 4.32 | 4.36 | 4.37 | 4.48
CCOC(=O)c1pc(P(Cl)Cl)c2n1[C@@H](N=Nc1cccc(C)c1)C(=O)Nc1ccc(C)cc1-2 (stereo partly drawn) | 4.17 | 4.22 | 4.25 | 4.31
CCOC(=O)c1pc(P(Cl)Cl)c2n1[C@@H](N=Nc1cccc(CC)c1)C(=O)Nc1ccc(C)cc1-2 (stereo partly drawn) | 4.61 | 4.88 | 4.68 | 4.82
CCOC(=O)c1pc(P(Cl)Cl)c2n1[C@@H](N=Nc1cccc(OC)c1)C(=O)Nc1ccc(C)cc1-2 (stereo partly drawn) | 4.39 | 4.3 | 4.28 | 4.56
CCOC(=O)c1pc(P(Cl)Cl)c2n1[C@@H](N=Nc1ccc(CC)cc1)C(=O)Nc1ccc(C)cc1-2 (stereo partly drawn) | 4.52 | 4.58 | 4.64 | 4.64
CCOC(=O)c1pc(P(Cl)Cl)c2n1[C@@H](N=Nc1cccc(Cl)c1)C(=O)Nc1ccc(C)cc1-2 (stereo partly drawn) | 4.47 | 4.54 | 4.46 | 4.68
CCOC(=O)c1pc(P(Cl)Cl)c2n1[C@@H](N=Nc1ccccc1)C(=O)Nc1ccc(C)cc1-2 (stereo partly drawn) | 4.1 | 4.05 | 4.05 | 4.12

— ChEMBL document CHEMBL1147022, “Studies on synthesis and evaluation of quantitative structure-activity relationship of 10-methyl-6-oxo-5-arylazo-6,7-dihydro-5H-[1,3]azaphospholo[1,5-d][1,4]benzodiazepin-2-phospha-3-ethoxycarbonyl-1-phosphorus dichlorides” (2006)
